Measurements from ChEMBL document CHEMBL1124542, “Cholecystokinin antagonists. Synthesis and biological evaluation of 3-substituted benzolactams” (J Med Chem, 1989).

tested on: Mus musculus; test: Dose rquired to inhibit CCK-induced gastric emptying in mice p.o.; type: functional; conditions: Stomach, po
Outline: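 Antagonism of CCK-8-induced inhibition of gastric emptying, with gastric emptying followed using a charcoal meal. Test agents were given orally, and the ED50 was taken as the oral dose (mg/kg) that antagonized the CCK-8 effect.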

| SMILES | ED50 [mg/kg] |
| --- | --- |
| CC(C)(C)OC(=O)CN1C(=O)[C@H](NC(=O)c2ccc3ccccc3c2)CCc2ccccc21 | 6.8 |
| CC(C)(C)OC(=O)CN1C(=O)C(NC(=O)c2cc3ccccc3[nH]2)CCc2ccccc21 (configuration not stated) | 2.6 |
| CN1C(=O)[C@@H](NC(=O)c2cc3ccccc3[nH]2)N=C(c2ccccc2)c2ccccc21 [DEVAZEPIDE] | 0.04 |

biological target: T1, Cholecystokinin receptor (Rattus norvegicus, UniProt P30551+P30553); test: Inhibition of [125I]-CCK-8 binding to CCK receptors in rat pancreatic tissue; conditions: not given
T1 sequence (P30551 whole entry): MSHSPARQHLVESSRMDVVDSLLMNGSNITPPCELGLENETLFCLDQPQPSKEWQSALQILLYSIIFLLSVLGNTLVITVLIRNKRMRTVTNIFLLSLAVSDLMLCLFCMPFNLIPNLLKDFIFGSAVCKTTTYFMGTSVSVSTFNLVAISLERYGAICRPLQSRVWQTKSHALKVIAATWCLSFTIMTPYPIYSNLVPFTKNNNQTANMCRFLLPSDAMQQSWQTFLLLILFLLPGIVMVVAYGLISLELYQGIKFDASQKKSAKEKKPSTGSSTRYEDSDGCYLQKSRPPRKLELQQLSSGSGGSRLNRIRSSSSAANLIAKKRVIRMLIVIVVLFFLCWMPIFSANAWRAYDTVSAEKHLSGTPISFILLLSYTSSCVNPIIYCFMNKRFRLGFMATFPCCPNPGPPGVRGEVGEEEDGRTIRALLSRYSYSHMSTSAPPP
T1 sequence (P30553 whole entry): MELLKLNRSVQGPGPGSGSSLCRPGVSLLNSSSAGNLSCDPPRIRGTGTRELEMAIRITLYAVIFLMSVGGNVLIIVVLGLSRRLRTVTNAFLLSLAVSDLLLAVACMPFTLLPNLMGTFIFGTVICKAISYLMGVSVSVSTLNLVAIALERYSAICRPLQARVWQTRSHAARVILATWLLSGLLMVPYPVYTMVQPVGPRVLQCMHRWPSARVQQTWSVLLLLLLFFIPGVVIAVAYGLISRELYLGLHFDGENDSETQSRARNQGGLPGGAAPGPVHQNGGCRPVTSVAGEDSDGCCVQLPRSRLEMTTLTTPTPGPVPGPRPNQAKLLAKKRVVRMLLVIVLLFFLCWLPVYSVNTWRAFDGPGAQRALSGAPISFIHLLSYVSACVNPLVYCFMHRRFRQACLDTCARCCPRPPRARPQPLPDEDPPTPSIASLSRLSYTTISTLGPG

| SMILES | IC50 [nM] |
| --- | --- |
| CC(C)(C)OC(=O)CN1C(=O)C(NC(=O)c2ccc(Cl)cc2)CCc2ccccc21 (configuration not stated) | 130 |
| CCOC(=O)CN1C(=O)C(NC(=O)c2cc3ccccc3[nH]2)CCc2ccccc21 (configuration not stated) | 110 |
| CC(C)(C)OC(=O)CN1C(=O)C(N)CCc2ccccc21 (configuration not stated) | 100000 |
| CC(C)(C)OC(=O)CN1C(=O)C(NC(=O)c2ccc(Cl)c(Cl)c2)CCc2ccccc21 (configuration not stated) | 28 |
| O=C(NC1CCc2ccccc2N(Cc2ccccc2)C1=O)c1cc2ccccc2[nH]1 (configuration not stated) | 35 |

Next, values leading:

| IC50 [nM] | SMILES |
| --- | --- |
| 3 | CC(C)(C)OC(=O)CN1C(=O)[C@H](NC(=O)c2cc3ccccc3[nH]2)CCc2ccccc21 |
| 4.2 | CC(C)(C)OC(=O)CN1C(=O)[C@H](NC(=O)c2ccc3ccccc3c2)CCc2ccccc21 |
| 200 | CC(C)(C)OC(=O)CN1C(=O)[C@@H](NC(=O)c2cc3ccccc3[nH]2)CCc2ccccc21 |
| 200 | CC(C)(C)OC(=O)CN1C(=O)C(NC(=O)c2cc3ccccc3[nH]2)Cc2ccccc21 (configuration not stated) |
| 60 | CC(C)(C)OC(=O)CN1C(=O)C(NC(=O)c2cc3ccccc3[nH]2)CCCc2ccccc21 (configuration not stated) |
| 2000 | CC(C)(C)OC(=O)CN1C(=O)C(NC(=O)CCc2c[nH]c3ccccc23)CCc2ccccc21 (configuration not stated) |
| 7 | CC(C)(C)OC(=O)CN1C(=O)C(NC(=O)c2cc3ccccc3[nH]2)CCc2ccccc21 (configuration not stated) |

biological target: T1, Cholecystokinin receptor; test: Half-maximal inhibition of binding of [125I]CCK-8 to Cholecystokinin receptor in rat pancreatic tissue; conditions: not given

| SMILES | IC50 [nM] |
| --- | --- |
| CC(C)(C)OC(=O)CN1C(=O)C(NCc2ccc3ccccc3c2)CCc2ccccc21 (configuration not stated) | 4 |
| O=C(O)CN1C(=O)C(NC(=O)c2ccc3ccccc3c2)CCc2ccccc21 (configuration not stated) | 2300 |
| CN(C)c1ccc(C(=O)NC2CCc3ccccc3N(CC(=O)OC(C)(C)C)C2=O)cc1 (configuration not stated) | 50000 |
| CN1C(=O)C(NC(=O)c2ccc3ccccc3c2)CCc2ccccc21 (configuration not stated) | 6800 |

Further lines, results first:

| IC50 [nM] | SMILES |
| --- | --- |
| 2100 | CC(C)(C)OC(=O)CN1C(=O)C(NC(=O)c2ccccc2)CCc2ccccc21 (configuration not stated) |
| 7.5 | CC(C)(C)OC(=O)CN1C(=O)C(NC(=O)c2ccc3ccccc3c2)CCc2ccccc21 (configuration not stated) |
| 2700 | CC(C)(C)OC(=O)CN1C(=O)C(NC(=O)Cc2ccc3ccccc3c2)CCc2ccccc21 (configuration not stated) |
